# Source: article PMC6032921 (Acta Physiologica (Oxford, England), 2018)
# Assays:
# [1] = list of hypothermia‐inducing TRPV1 antagonists; cited from earlier work
# [2] = test system: TRPV1; conditions: cited from earlier work
# [3] = test system: rats; conditions: cited from earlier work
# [4] = molecular target: T1, rat TRPV1 channels (Rattus norvegicus, UniProt O35433); assay: ^45Ca^2+ uptake assay with scintillation counter, CHO cells expressing rat TRPV1; type: cell-based; conditions: pH 5.0
# In short: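 CHO cells stably expressing rat TRPV1 were seeded 2 days before the assay (20,000 cells/well). Cells were exposed for 2 min at room temperature to test compound (200 pmol L⁻¹ to 4 μmol L⁻¹) with capsaicin (500 nmol L⁻¹) in HBSS pH 7.4 with BSA and HEPES, or with compound in MES buffer pH 5.0 with 30 mmol L⁻¹ HEPES. ⁴⁵Ca²⁺ (10 μCi mL⁻¹ final) was added for 2 min, cells were washed, and uptake was measured by scintillation counting.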
# [5] = test system: Trpv1 ^+/+ mice; assay: Abdominal T b in Trpv1 +/+ mice, telemetry, i.g. gavage; type: in vivo, mouse; conditions: 30 mg kg^−1 i.g., at 140 minutes
# [6] = test system: Trpv1 ^−/− mice; assay: Abdominal T b in Trpv1 −/− mice, telemetry, i.g. gavage; type: in vivo, mouse; conditions: 30 mg kg^−1 i.g.
# [7] = test system: Trpv1 ^+/+ mice; assay: Abdominal T b in Trpv1 +/+ mice, telemetry, i.p. catheter; type: in vivo, mouse; conditions: 10 mg kg^−1 i.p.
# In short: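 Mice of both sexes (18‐27 g) were habituated to wire‐mesh confiners for 8 days. Under ketamine‐xylazine they were implanted intraperitoneally with a telemetry transmitter and a saline‐filled catheter, and tested 3‐6 days later. Test compound (0.75 mg mL⁻¹ in saline with 5% Tween‐80, warmed to 37°C) was given as a 10 mg kg⁻¹ bolus (~13 mL kg⁻¹) via the catheter, versus vehicle. Abdominal T_b was analysed by 2‐way ANOVA with Fisher's LSD.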
# [8] = test system: Trpv1 ^−/− mice; assay: Abdominal T b in Trpv1 −/− mice, telemetry, i.p. catheter; type: in vivo, mouse; conditions: 10 mg kg^−1 i.p.
# [9] = test system: TRPV1; conditions: cited from earlier work; for effect on TRPV1 activation by protons in vitro: ref Lehto et al 16
# [10] = molecular target: T1, rat TRPV1 channels; conditions: cited from earlier work
# [11] = molecular target: human TRPV1 channels (Homo sapiens, UniProt Q8NER1); conditions: cited from earlier work
# [12] = molecular target: corneal TRPV1 channels (Rattus norvegicus, UniProt O35433); assay: Eye‐wiping test after intra‐abdominal RTX desensitization; type: in vivo; conditions: rats desensitized with RTX 20 μg kg^−1 i.p.
# In short: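 This test was done 6‐16 days after i.p. RTX (20 μg kg⁻¹) or vehicle pre‐treatment of rats. Counts were compared between desensitized and sham‐desensitized rats by […] 2‐tailed Student's t test.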
# [13] = test system: humans; conditions: clinical trial in humans; cited from earlier work
# [14] = test system: rats; conditions: rat models of inflammatory pain and heat hyperalgesia; cited from earlier work
# T1 sequence (O35433 whole entry): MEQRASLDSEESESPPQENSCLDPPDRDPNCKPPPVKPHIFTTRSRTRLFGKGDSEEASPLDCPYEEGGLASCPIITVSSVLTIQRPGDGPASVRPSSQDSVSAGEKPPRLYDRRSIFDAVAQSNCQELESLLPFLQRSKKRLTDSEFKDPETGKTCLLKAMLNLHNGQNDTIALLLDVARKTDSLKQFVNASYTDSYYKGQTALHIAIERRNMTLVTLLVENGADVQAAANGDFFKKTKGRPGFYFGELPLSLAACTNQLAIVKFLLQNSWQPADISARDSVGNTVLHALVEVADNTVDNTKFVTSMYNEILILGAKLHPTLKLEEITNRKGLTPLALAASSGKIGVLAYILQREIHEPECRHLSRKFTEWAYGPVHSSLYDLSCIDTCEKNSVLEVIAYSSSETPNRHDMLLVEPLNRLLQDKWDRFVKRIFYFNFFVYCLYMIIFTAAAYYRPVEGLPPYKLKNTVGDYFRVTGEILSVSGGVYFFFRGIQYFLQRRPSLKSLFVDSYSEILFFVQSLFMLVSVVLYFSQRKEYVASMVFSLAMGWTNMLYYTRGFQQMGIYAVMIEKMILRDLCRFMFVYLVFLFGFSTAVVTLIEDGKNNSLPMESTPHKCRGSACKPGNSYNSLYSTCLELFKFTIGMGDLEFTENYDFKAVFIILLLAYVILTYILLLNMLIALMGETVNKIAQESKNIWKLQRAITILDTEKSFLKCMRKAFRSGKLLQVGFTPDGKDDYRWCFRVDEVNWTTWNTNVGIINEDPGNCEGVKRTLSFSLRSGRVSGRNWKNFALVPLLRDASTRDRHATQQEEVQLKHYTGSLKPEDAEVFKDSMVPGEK
# Chain of corneal TRPV1 channels (O35433 whole entry): as above
# Chain of human TRPV1 channels (Q8NER1 whole entry): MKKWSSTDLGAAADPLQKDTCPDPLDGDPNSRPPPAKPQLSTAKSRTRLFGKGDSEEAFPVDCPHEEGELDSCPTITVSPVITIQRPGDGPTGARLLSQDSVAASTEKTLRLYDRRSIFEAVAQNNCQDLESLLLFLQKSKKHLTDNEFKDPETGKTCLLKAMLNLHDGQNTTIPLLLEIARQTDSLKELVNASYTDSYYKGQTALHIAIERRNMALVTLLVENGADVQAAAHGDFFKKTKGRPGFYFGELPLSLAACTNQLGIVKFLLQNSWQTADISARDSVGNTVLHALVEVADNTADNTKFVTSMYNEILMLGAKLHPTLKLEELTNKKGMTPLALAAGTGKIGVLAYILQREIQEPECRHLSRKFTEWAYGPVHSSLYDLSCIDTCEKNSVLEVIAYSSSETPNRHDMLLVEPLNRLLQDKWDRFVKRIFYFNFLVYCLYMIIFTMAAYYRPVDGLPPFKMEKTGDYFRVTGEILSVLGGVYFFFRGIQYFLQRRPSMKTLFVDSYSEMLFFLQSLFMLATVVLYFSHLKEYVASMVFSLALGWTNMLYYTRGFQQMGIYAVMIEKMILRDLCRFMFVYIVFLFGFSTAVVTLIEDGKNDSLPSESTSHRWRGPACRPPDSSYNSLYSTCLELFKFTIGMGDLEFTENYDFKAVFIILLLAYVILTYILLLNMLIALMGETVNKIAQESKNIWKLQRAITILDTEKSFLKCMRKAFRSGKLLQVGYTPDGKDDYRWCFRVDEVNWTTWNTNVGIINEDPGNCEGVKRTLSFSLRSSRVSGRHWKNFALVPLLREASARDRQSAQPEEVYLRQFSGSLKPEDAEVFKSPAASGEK
smiles,measurement,setting,value
"C=C(C)[C@]12C[C@@H](C)[C@@]34O[C@](Cc5ccccc5)(O[C@@H]1[C@@H]3C=C(COC(=O)Cc1cc(I)c(O)c(OC)c1)C[C@]1(O)C(=O)C(C)=C[C@@H]41)O2 [5′‐I‐RTX, 5′‐iodo‐resiniferatoxin]",effect on deep body temperature (T b),[1],cause hypothermia
same,TRPV1 agonistic or capsaicin‐potentiating activity,[2],partial agonists
O=C(/C=C/c1ccc(C(F)(F)F)nc1N1CCCCC1)Nc1cccc2c1CC(O)CC2 (centres unmarked) [AMG0347],effect on deep T b in rats,[3],increase deep T b in rats
FC(F)(F)c1ccc(-c2cc(Nc3ccc4ncsc4c3)ncn2)c(NCC2CCCCC2)c1 [AMG7905],effect on ^45Ca^2+ influx in the proton activation mode,[4],concentration‐dependent potentiation
same,biggest intertreatment difference in T b (hypothermia vs vehicle),[5],7.8 °C
same,effect on T b,[6],did not cause hypothermia
same,drop in T b compared to vehicle,[7],> 2 °C
same,effect on T b,[8],neither A‐1165901 nor AMG7905 had any effect on T b
same,effect on deep body temperature (T b),[1],cause hypothermia
same,TRPV1 agonistic or capsaicin‐potentiating activity,[2],showed no TRPV1 agonistic or capsaicin‐potentiating activity
same,effect on TRPV1 activation by protons in vitro,[9],potentiated TRPV1 activation by protons in vitro
"O=C(/C=C/c1ccc(C(F)(F)F)cc1N1CCCCC1)Nc1cccc2c1C[C@H](O)C2 [AMG8562, (R, E)‐N‐(2‐hydroxy‐2,3‐dihydro‐1H‐inden‐4‐yl)‐3‐(2‐(piperidin‐1‐yl)‐4‐(trifluoromethyl)phenyl)‐acrylamide]",effect on deep body temperature (T b),[1],cause hypothermia
same,TRPV1 agonistic or capsaicin‐potentiating activity,[2],showed no TRPV1 agonistic or capsaicin‐potentiating activity
same,effect on TRPV1 activation by protons in vitro,[9],potentiated TRPV1 activation by protons in vitro
CC(=O)Nc1nc2c(Oc3cc(-c4ccc(C(F)(F)F)cc4)ncn3)cccc2s1 [AMG 517],effect on deep T b in rats,[3],increase deep T b in rats
"O=C(NCc1ccc(C(F)(F)F)cc1)Nc1cccc2cnccc12 [A‐425619, 1‐isoquinolin‐5‐yl‐3‐(4‐trifluoromethyl‐benzyl)‐urea]",effect on deep body temperature (T b),[1],cause hypothermia
same,TRPV1 agonistic or capsaicin‐potentiating activity,[2],showed no TRPV1 agonistic or capsaicin‐potentiating activity
"Cc1ccc(N2c3cccc(C(=O)Nc4ccc(OCC(F)(F)F)nc4)c3OC[C@@H]2CO)nc1 [JTS‐653, (3S)‐3‐(hydroxymethyl)‐4‐(5‐methylpyridin‐2‐yl)‐N‐[6‐(2,2,2‐trifluoroethoxy)pyridin‐3‐yl]‐3,4‐dihydro‐2H‐benzo[b][1,4]oxazine‐8‐carboxamide]",effect on T b in rats,[3],cause hyperthermia in rats
same,effect on proton‐induced activation of TRPV1,[10],potently block proton‐induced activation
same,effect on proton‐induced activation of TRPV1,[11],potently block proton‐induced activation
CC(C)(C)c1ccc(CNC(=S)NCc2ccc(NS(C)(=O)=O)c(F)c2)cc1 [JYL1421],effect on deep body temperature (T b),[1],cause hypothermia
same,TRPV1 agonistic or capsaicin‐potentiating activity,[2],showed no TRPV1 agonistic or capsaicin‐potentiating activity
"C=C(C)[C@]12C[C@@H](C)[C@@]34O[C@](Cc5ccccc5)(O[C@@H]1[C@@H]3C=C(COC(=O)Cc1ccc(O)c(OC)c1)C[C@]1(O)C(=O)C(C)=C[C@@H]41)O2 [RTX, resiniferatoxin]",eye‐wiping response to topical RTX in desensitized vs sham‐desensitized rats,[12],no meaningful difference
"O=C(Nc1ccc(C(F)(F)F)cn1)N1CC=C(c2ncc([C@H](O)CO)cc2Cl)CC1 [V116517, 4‐[3‐chloro‐5‐[(1S)‐1,2‐dihydroxyethyl]‐2‐pyridyl]‐N‐[5‐(trifluoromethyl)‐2‐pyridyl]‐3,6‐dihydro‐2H‐pyridine‐1‐carboxamide]",effect on T b in rats,[3],causing hyperthermia in rats
same,effect on TRPV1 activation by protons,[9],potently blocking TRPV1 activation by protons
same,effect on T b in humans,[13],caused no hyperthermia
Oc1cc2c(cc1O)CN(C(=S)NCCc1ccc(Cl)cc1)CCC2 [capsazepine],effect on T b in rats,[3],does not affect T b in rats
same,effect on proton activation of TRPV1,[10],no allosteric effect on proton activation
same,efficacy in pain models,[14],efficacious
